Measurements published in ChEMBL document CHEMBL3804820, “2-hydroxyisoquinoline-1,3(2H,4H)-diones (HIDs) as human immunodeficiency virus type 1 integrase inhibitors: Influence of the alkylcarboxamide substitution of position 4” (Eur J Med Chem, 2016).
The source made the active and inactive calls. The rule behind the calls is not given here.

Key:
[1] = Apparent permeability coefficient in human Caco2 cells at pH 6.5/7.4 at 10 uM; format: ADME, cell-based; settings: Caco-2, pH 6.5
Procedure, shortened: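 A-to-B permeability measured in Caco-2 monolayers at pH 6.5/7.4, reported as Papp. Standard contract assay.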

hERG (KCNH2) [2] = target: T1, hERG (KCNH2) (Homo sapiens, UniProt Q12809); experiment: in vitro; settings: CHO-K1 cells expressing human ERG
T1 sequence (Q12809 whole entry): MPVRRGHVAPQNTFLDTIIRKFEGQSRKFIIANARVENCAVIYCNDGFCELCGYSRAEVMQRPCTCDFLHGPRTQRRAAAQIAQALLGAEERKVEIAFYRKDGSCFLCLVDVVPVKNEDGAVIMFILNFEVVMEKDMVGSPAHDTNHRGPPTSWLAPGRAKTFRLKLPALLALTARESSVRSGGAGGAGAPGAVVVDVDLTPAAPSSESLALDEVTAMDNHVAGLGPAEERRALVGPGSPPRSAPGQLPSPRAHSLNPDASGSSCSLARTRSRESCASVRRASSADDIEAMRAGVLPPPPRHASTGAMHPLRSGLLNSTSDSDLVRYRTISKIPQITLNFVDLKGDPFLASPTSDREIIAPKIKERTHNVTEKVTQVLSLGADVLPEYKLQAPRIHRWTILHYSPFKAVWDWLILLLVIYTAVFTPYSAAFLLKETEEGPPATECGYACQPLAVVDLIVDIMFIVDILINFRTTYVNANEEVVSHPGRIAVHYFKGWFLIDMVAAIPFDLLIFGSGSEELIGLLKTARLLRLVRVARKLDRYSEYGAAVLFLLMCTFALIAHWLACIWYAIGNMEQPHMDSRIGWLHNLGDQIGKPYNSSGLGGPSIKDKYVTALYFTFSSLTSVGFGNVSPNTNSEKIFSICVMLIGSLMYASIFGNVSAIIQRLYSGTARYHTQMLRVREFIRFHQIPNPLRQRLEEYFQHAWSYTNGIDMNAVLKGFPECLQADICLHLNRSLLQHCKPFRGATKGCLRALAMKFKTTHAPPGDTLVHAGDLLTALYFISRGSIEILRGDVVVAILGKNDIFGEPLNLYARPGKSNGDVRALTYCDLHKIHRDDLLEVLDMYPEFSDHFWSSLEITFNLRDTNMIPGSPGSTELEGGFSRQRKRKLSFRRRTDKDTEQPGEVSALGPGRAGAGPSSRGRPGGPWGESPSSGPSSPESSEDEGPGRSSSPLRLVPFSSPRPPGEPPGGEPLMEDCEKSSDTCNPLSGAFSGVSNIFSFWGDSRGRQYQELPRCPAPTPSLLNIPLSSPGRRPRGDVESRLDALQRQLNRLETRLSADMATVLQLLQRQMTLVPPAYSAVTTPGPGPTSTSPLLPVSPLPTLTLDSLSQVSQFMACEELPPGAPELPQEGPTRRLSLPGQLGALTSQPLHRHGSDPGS

[3] = Plasma protein binding in human at 10 uM incubated for 4 hrs by equilibrium dialysis method; format: ADME, cell-free; settings: read-out: PPB
Procedure, shortened: (§1)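 Human plasma protein binding, given as percent bound and percent recovery, in a standard contract assay.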

[4] = Inhibition of recombinant HIV1 reverse transcriptase RNase H activity using calf thymus ssDNA-[3H]-RNA as template/primer incubated for 10 mins; parameters: species or system Human immunodeficiency virus 1
Procedure, shortened: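 Recombinant HIV-1 RT (4.5 pmol) preincubated with compound 10 min at 37 °C. Then reacted 10 min at 37 °C with [3H]-RNA/calf thymus DNA hybrid (20,000 cpm) in 50 mM Tris-HCl pH 8.0, 10 mM DTT, 6 mM MgCl2, 80 mM KCl. Stopped with cold TCA/pyrophosphate; released radioactivity taken by subtraction from undigested control.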

HepG2 [5] = experiment: Cytotoxicity against human HepG2 cells assessed as increase in intracellular free calcium level at 30 uM after 72 hrs by fluorescent image analysis relative to untreated control; format: cell-based; settings: hepg2, 72 h
Procedure, shortened: (§2)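 Contract in vitro cytotoxicity panel covering cell number, intracellular free calcium, nuclear size, membrane permeability and mitochondrial membrane potential. Compounds tested at 1.0, 30.0 and 100.0 µM; values are percentage change versus untreated control, and IC50 where derived.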

[6] = Cytotoxicity against human HepG2 cells assessed as reduction in mitochondrial membrane potential at 1 uM after 72 hrs by fluorescent image analysis relative to untreated control; format: cell-based; settings: read-out: INH; procedure, shortened: as §2
[7] = target: Human immunodeficiency virus type 1 integrase (Human immunodeficiency virus 1, UniProt Q7ZJM1); experiment: Inhibition of HIV1 integrase strand transfer activity using 5'[digoxigenin]-GACCCTTTTAGTCAGTGTGGAAAATCTCTAGCA-3' as substrate incubated for 1 hr by ELISA
Human immunodeficiency virus type 1 integrase, sequence (Q7ZJM1 whole entry): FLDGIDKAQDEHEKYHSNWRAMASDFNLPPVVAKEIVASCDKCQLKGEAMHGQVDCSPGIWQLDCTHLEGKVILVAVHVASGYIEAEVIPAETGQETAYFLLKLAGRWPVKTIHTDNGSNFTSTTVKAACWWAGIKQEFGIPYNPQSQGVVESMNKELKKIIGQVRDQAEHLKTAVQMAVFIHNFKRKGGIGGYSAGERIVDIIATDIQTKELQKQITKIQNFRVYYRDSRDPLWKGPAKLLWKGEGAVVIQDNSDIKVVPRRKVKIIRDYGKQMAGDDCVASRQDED
Procedure, shortened: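 ELISA with a 3'-biotin oligo and a 5'-digoxigenin partner oligo. Overall assay uses the full complementary oligo; strand transfer uses a precleaved oligo lacking the 3'-GT. Integrase at 160 nM final, annealed oligos 7 nM, in 10 mM MgCl2, 5 mM DTT, 20 mM HEPES pH 7.5, 0.5% PEG, 15% DMSO. Run 1 h at 37 °C, products denatured with NaOH, detected on avidin plates.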

[8] = Cytotoxicity against human HepG2 cells assessed as reduction in cell number at 100 uM after 72 hrs by fluorescent image analysis relative to untreated control; format: cell-based; settings: read-out: INH; procedure, shortened: as §2
[9] = system: Human immunodeficiency virus 1; experiment: Selectivity ratio of EC50 for raltegravir resistant HIV1 harboring integrase G140S/Q148H double mutant infected in human MT4 cells to EC50 for wild type HIV1 3B infected in human MT4 cells; format: functional
Procedure, shortened: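 MT-4 cells were infected with 100–300 CCID₅₀ of virus stock (titrated in MT-4 cells) in the presence of 5-fold serial drug dilutions. EC₅₀ is the concentration giving 50% protection against virus-induced cytopathic effect, read by MTT reduction (MT-4/MTT assay). The value is the fold-change in EC₅₀ for each mutant strain relative to the wild-type HIV-1 strain.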

MDCK-II [10] = experiment: Inhibition of human P-gp expressed in MDCK2-MDR1 cells assessed as reduction in calcien-AM efflux at 30 uM incubated for 20 mins by fluorimetry relative to control; format: cell-based
Procedure, shortened: (§3)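 P-gp efflux inhibition in MDR1-MDCKII cells with calcein AM substrate, tested up to 100.0 µM. Read as percentage inhibition of control.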

hERG (KCNH2) [11] = target: T1, hERG (KCNH2); experiment: in vitro; settings: CHO-K1 cells expressing human ERG; remark: listed apart in the source
HepG2 [12] = experiment: Cytotoxicity against human HepG2 cells assessed as increase in membrane permeability at 30 uM after 72 hrs by fluorescent image analysis relative to untreated control; format: cell-based; settings: hepg2, 72 h
[13] = system: Human immunodeficiency virus 1; experiment: Selectivity ratio of EC50 for raltegravir resistant HIV1 harboring integrase N155H mutant infected in human MT4 cells to EC50 for wild type HIV1 3B infected in human MT4 cells; format: functional
Procedure, shortened: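 MT-4/MTT cytopathic-effect assay in human MT-4 lymphocytes. Cells were infected with 100–300 CCID50 of each virus stock in the presence of 5-fold serial drug dilutions. The HIV-1 IIIB wild-type stock was titrated on MT-4 cells. Viability was read spectrophotometrically as formazan from MTT reduction. EC50 is the concentration giving 50% protection against CPE for each strain. Fold-change is mutant-strain EC50 relative to wild-type EC50.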

CYP2C9 = CYP2C9 (Homo sapiens, UniProt P11712); experiment: Inhibition of human recombinant CYP2C9 using MFC as substrate at 10 uM incubated for 40 mins by fluorimetry relative to control; format: ADME; settings: recombinant CYP2C9, probe MFC
CYP2C9, sequence (P11712 whole entry, canonical isoform): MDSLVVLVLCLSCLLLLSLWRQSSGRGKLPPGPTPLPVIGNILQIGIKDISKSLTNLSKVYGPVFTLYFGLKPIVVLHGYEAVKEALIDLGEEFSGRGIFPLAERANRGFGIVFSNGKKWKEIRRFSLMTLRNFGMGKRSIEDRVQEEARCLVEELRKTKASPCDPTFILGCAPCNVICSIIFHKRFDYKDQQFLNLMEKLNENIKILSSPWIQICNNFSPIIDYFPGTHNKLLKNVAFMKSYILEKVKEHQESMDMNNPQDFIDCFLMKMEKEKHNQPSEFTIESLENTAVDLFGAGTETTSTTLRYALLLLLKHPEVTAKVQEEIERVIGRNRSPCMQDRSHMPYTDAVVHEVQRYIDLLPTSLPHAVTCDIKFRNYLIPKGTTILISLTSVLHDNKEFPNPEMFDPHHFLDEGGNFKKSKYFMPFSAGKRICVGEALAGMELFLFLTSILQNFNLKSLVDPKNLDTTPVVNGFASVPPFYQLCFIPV
Procedure, shortened: (§4)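 Recombinant CYP isoforms, each with its fluorogenic substrate: CYP1A2 and CYP2C19 with CEC, CYP2C9 and CYP2D6 with MFC, CYP3A4 with BFC. Read as percentage inhibition of control, standard contract assays.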

hERG (KCNH2) [14] = target: T1, hERG (KCNH2); experiment: in vitro; settings: CHO-K1 cells expressing human ERG; remark: listed apart in the source
[15] = system: Human immunodeficiency virus 1; experiment: Antiviral activity against HIV1 3B infected in human MT4 cells at 50 to 100 times antiviral EC50 added 1 to 25 hrs post infection assessed as time required for loss of inhibition of viral replication measured at 30 hrs post infection by p24 ELISA method; format: functional
[16] = Therapeutic index, ratio of CC50 for human MT4 cells to EC50 for HIV1 3B infected in human MT4 cells; format: cell-based; settings: read-out: Ratio CC50/EC50
Procedure, shortened: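 Ratio of CC50 to EC50. Both were determined in parallel by MTT in MT-4 cells, with the EC50 measured against HIV-1 IIIB cytopathic effect.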

MDCK-II [17] = experiment: Inhibition of human P-gp expressed in MDCK2-MDR1 cells assessed as reduction in calcien-AM efflux at 1 uM incubated for 20 mins by fluorimetry relative to control; format: cell-based; procedure, shortened: as §3
[18] = Plasma protein binding in human assessed as drug recovery at 10 uM incubated for 4 hrs by equilibrium dialysis method; format: ADME, cell-free; settings: read-out: Drug recovery; procedure, shortened: as §1
[19] = Cytotoxicity against human HepG2 cells assessed as reduction in mitochondrial membrane potential at 100 uM after 72 hrs by fluorescent image analysis relative to untreated control; format: cell-based; settings: read-out: INH; procedure, shortened: as §2
[20] = Cytotoxicity against human HepG2 cells assessed as reduction in cell number at 30 uM after 72 hrs by fluorescent image analysis relative to untreated control; format: cell-based; settings: read-out: INH; procedure, shortened: as §2
CYP3A4 = CYP3A4 (Homo sapiens, UniProt P08684); experiment: Inhibition of human recombinant CYP3A4 using BFC as substrate at 10 uM incubated for 30 mins by fluorimetry relative to control; format: ADME; settings: recombinant CYP3A4, probe BFC; procedure, shortened: as §4
CYP3A4, sequence (P08684 whole entry): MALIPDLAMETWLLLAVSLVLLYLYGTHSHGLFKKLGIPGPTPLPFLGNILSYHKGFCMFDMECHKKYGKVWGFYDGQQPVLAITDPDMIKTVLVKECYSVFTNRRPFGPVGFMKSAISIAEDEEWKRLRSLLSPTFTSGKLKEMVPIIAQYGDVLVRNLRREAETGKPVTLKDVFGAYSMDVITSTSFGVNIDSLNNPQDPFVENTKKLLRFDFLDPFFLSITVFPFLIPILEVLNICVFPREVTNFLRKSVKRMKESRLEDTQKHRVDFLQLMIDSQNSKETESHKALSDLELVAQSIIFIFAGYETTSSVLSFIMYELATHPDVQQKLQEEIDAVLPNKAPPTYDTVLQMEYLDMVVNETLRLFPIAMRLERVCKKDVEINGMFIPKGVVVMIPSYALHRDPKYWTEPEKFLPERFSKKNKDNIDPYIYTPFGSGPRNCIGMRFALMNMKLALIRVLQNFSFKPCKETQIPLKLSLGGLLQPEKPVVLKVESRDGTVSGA

HepG2 [21] = experiment: Cytotoxicity against human HepG2 cells assessed as increase in membrane permeability at 100 uM after 72 hrs by fluorescent image analysis relative to untreated control; format: cell-based; settings: hepg2, 72 h

Question: Which Papp at 10 µM [1] does the source give for CCCCCCNC(=O)C1C(=O)N(O)C(=O)c2ccccc21 (stereo not drawn) here?
Answer: Its Papp at 10 µM is 24.6 ×10⁻⁶ cm/s.

Question: What about the inhibition at 5 min, 0.1 µM (hERG (KCNH2) [2]) of the same compound?
Answer: The inhibition at 5 min, 0.1 µM was 5.8%.

Question: And the fraction unbound at 4 h, 10 µM [3]?
Answer: The fraction unbound at 4 h, 10 µM was 0.001.

Question: What about the IC50 [4] of the same compound?
Answer: The IC50 was 5350 nM.

Question: And the Activity (HepG2 [5])?
Answer: The Activity was 5.8%.

Question: What about the cytotoxicity at 72 h, 1 µM [6] of the same compound?
Answer: Its cytotoxicity at 72 h, 1 µM is 5.7%.

Question: And the IC50 [7]?
Answer: Its IC50 is 195 nM.

Question: What about the cytotoxicity at 72 h, 100 µM [8] of the same compound?
Answer: Its cytotoxicity at 72 h, 100 µM is 25.3%.

Question: What about the “Ratio EC50” value [9] of the same compound?
Answer: The value was 1.

Question: What about the inhibition (MDCK-II [10]) of the same compound?
Answer: The inhibition was 2%.

Question: And the inhibition at 5 min, 10 µM (hERG (KCNH2) [11])?
Answer: The inhibition at 5 min, 10 µM was 19.4%.

Question: What about the Activity (HepG2 [12]) of the same compound?
Answer: Its Activity is 7%.

Question: And the “Ratio EC50” value [13]?
Answer: The value was 1.

Question: What about the inhibition at 40 min, 10 µM (CYP2C9) of the same compound?
Answer: The inhibition at 40 min, 10 µM was 25.3%.

Question: And the inhibition at 5 min, 1 µM (hERG (KCNH2) [14])?
Answer: Its inhibition at 5 min, 1 µM is 12.2%.

Question: And the Activity [15]?
Answer: The Activity was “Active”.

Question: What about the selectivity ratio [16] of the same compound?
Answer: Its selectivity ratio is 21.2.

Question: And the inhibition (MDCK-II [17])?
Answer: The inhibition was -5.5%.

Question: And the recovery at 4 h, 10 µM [18]?
Answer: Its recovery at 4 h, 10 µM is 93.2%.

Question: What about the cytotoxicity at 72 h, 100 µM [19] of the same compound?
Answer: Its cytotoxicity at 72 h, 100 µM is 33.9%.

Question: What about the cytotoxicity at 72 h, 30 µM [20] of the same compound?
Answer: Its cytotoxicity at 72 h, 30 µM is 4.9%.

Question: And the inhibition at 0.5 h, 10 µM (CYP3A4)?
Answer: The inhibition at 0.5 h, 10 µM was 42%.

Question: What about the Activity (HepG2 [21]) of the same compound?
Answer: The Activity was 23.6%.
